Experimental data published in ChEMBL document CHEMBL3779892, “Increasing the binding affinity of VEGFR-2 inhibitors by extending their hydrophobic interaction with the active site: Design, synthesis and biological evaluation of 1-substituted-4-(4-methoxybenzyl)phthalazine derivatives” (Eur J Med Chem, 2016).

Columns and labels:
Format in all cases: functional
[1] = Growth inhibition of human BT549 cells at 10 uM after 48 hrs by sulforhodamine B assay; details: BT-549, 48 h, read-out: GI
How it was run: (§1)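 Run at NCI on the 60-line panel. Cells grown in RPMI 1640 with 5% FBS and 2 mM L-glutamine, plated at 5000–40,000 cells/well by doubling time, and held 24 h at 37 °C before dosing. Drug (DMSO stock) given at a single final 10 µM in triplicate wells for 48 h. Adherent cells fixed with cold TCA (10% final), suspension cells with 16% TCA. SRB stain read at 515 nm. Percent growth from Tz, C and Ti.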

[2] = Growth inhibition of human UO31 cells at 10 uM after 48 hrs by sulforhodamine B assay; details: UO-31, 48 h, read-out: GI
How it was run: (§2)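 NCI-60 panel, adherent cells grown in RPMI 1640 with 5% FBS and 2 mM L-glutamine, plated at 5000–40,000 cells/well and preincubated 24 h at 37 °C, 5% CO2. 10 µM final compound from DMSO stock, triplicate wells, 48 h. Fixed with cold TCA (10% final, 60 min, 4 °C) and stained with 0.4% SRB. Absorbance read at 515 nm; growth calculated against time-zero and control wells.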

HT-29 = assay: Growth inhibition of human HT-29 cells at 10 uM after 48 hrs by sulforhodamine B assay; details: HT-29, 48 h, read-out: GI; how it was run: as §1
[3] = Growth inhibition of human HOP92 cells at 10 uM after 48 hrs by sulforhodamine B assay; details: HOP-92, 48 h, read-out: GI; how it was run: as §1
[4] = Growth inhibition of human HCT15 cells at 10 uM after 48 hrs by sulforhodamine B assay; details: HCT-15, 48 h, read-out: GI; how it was run: as §1
[5] = Growth inhibition of human IGROV1 cells at 10 uM after 48 hrs by sulforhodamine B assay; details: IGROV-1, 48 h, read-out: GI; how it was run: as §1
CCRF-CEM = assay: Growth inhibition of human CCRF-CEM cells at 10 uM after 48 hrs by sulforhodamine B assay; details: read-out: GI; how it was run: as §1
[6] = Growth inhibition of human SKOV3 cells at 10 uM after 48 hrs by sulforhodamine B assay; details: SK-OV-3, 48 h, read-out: GI; how it was run: as §1
[7] = Growth inhibition of human SNB19 cells at 10 uM after 48 hrs by sulforhodamine B assay; details: SNB-19, 48 h, read-out: GI; how it was run: as §1
U-251 = assay: Growth inhibition of human U251 cells at 10 uM after 48 hrs by sulforhodamine B assay; details: U-251, 48 h, read-out: GI; how it was run: as §2
Malme-3M = assay: Growth inhibition of human MALME-3M cells at 10 uM after 48 hrs by sulforhodamine B assay; details: read-out: GI; how it was run: as §1
M14 = assay: Growth inhibition of human M14 cells at 10 uM after 48 hrs by sulforhodamine B assay; details: M14, 48 h, read-out: GI; how it was run: as §1
[8] = Growth inhibition of human Caki1 cells at 10 uM after 48 hrs by sulforhodamine B assay; details: CAKI-1, 48 h, read-out: GI; how it was run: as §1
A549 = assay: Growth inhibition of human A549 cells at 10 uM after 48 hrs by sulforhodamine B assay; details: A549, 48 h, read-out: GI; how it was run: as §1
MDA-MB-231 = assay: Growth inhibition of human MDA-MB-231 cells at 10 uM after 48 hrs by sulforhodamine B assay; details: MDA-MB-231, 48 h, read-out: GI; how it was run: as §1
NCI-H460 = assay: Growth inhibition of human NCI-H460 cells at 10 uM after 48 hrs by sulforhodamine B assay; details: NCI-H460, 48 h, read-out: GI; how it was run: as §1
MCF7 = assay: Growth inhibition of human MCF7 cells at 10 uM after 48 hrs by sulforhodamine B assay; details: MCF7, 48 h, read-out: GI; how it was run: as §1
[9] = Growth inhibition of human SF268 cells at 10 uM after 48 hrs by sulforhodamine B assay; details: SF-268, 48 h, read-out: GI; how it was run: as §1
[10] = Growth inhibition of human RXF393 cells at 10 uM after 48 hrs by sulforhodamine B assay; details: RXF 393, 48 h, read-out: GI; how it was run: as §1
[11] = Growth inhibition of human UACC62 cells at 10 uM after 48 hrs by sulforhodamine B assay; details: UACC-62, 48 h, read-out: GI; how it was run: as §2
ACHN = assay: Growth inhibition of human ACHN cells at 10 uM after 48 hrs by sulforhodamine B assay; details: read-out: GI; how it was run: as §1
[12] = Growth inhibition of human OVCAR4 cells at 10 uM after 48 hrs by sulforhodamine B assay; details: OVCAR-4, 48 h, read-out: GI; how it was run: as §1
NCI-H226 = assay: Growth inhibition of human NCI-H226 cells at 10 uM after 48 hrs by sulforhodamine B assay; details: NCI-H226, 48 h, read-out: GI; how it was run: as §1
[13] = Growth inhibition of human SF295 cells at 10 uM after 48 hrs by sulforhodamine B assay; details: SF-295, 48 h, read-out: GI; how it was run: as §1
[14] = Growth inhibition of human OVCAR5 cells at 10 uM after 48 hrs by sulforhodamine B assay; details: OVCAR-5, 48 h, read-out: GI; how it was run: as §1
[15] = Growth inhibition of human NCI-ADR-RES cells at 10 uM after 48 hrs by sulforhodamine B assay; details: read-out: GI; how it was run: as §1
SK-MEL-28 = assay: Growth inhibition of human SK-MEL-28 cells at 10 uM after 48 hrs by sulforhodamine B assay; details: SK-MEL-28, 48 h, read-out: GI; how it was run: as §1
NCI-H23 = assay: Growth inhibition of human NCI-H23 cells at 10 uM after 48 hrs by sulforhodamine B assay; details: NCI-H23, 48 h, read-out: GI; how it was run: as §1
[16] = Growth inhibition of human COLO205 cells at 10 uM after 48 hrs by sulforhodamine B assay; details: COLO 205, 48 h, read-out: GI; how it was run: as §1
K562 = assay: Growth inhibition of human K562 cells at 10 uM after 48 hrs by sulforhodamine B assay; details: K562, 48 h, read-out: GI; how it was run: as §1
[17] = Growth inhibition of human LOXIMVI cells at 10 uM after 48 hrs by sulforhodamine B assay; details: LOX IMVI, read-out: GI; how it was run: as §1
T47D = assay: Growth inhibition of human T47D cells at 10 uM after 48 hrs by sulforhodamine B assay; details: read-out: GI; how it was run: as §2
NCI-H322M = assay: Growth inhibition of human NCI-H322M cells at 10 uM after 48 hrs by sulforhodamine B assay; details: read-out: GI; how it was run: as §1
NCI-H522 = assay: Growth inhibition of human NCI-H522 cells at 10 uM after 48 hrs by sulforhodamine B assay; details: NCI-H522, 48 h, read-out: GI; how it was run: as §1
[18] = Growth inhibition of human HOP62 cells at 10 uM after 48 hrs by sulforhodamine B assay; details: HOP-62, 48 h, read-out: GI; how it was run: as §1
[19] = Growth inhibition of human OVCAR8 cells at 10 uM after 48 hrs by sulforhodamine B assay; details: OVCAR-8, 48 h, read-out: GI; how it was run: as §1
[20] = Growth inhibition of human SF539 cells at 10 uM after 48 hrs by sulforhodamine B assay; details: SF-539, 48 h, read-out: GI; how it was run: as §1

SMILES	inhibition of growth at 10 µM [1] [%]	inhibition of growth at 10 µM [2] [%]	inhibition of growth at 10 µM (HT-29) [%]	inhibition of growth at 10 µM [3] [%]	inhibition of growth at 10 µM [4] [%]	inhibition of growth at 10 µM [5] [%]	inhibition of growth at 10 µM (CCRF-CEM) [%]	inhibition of growth at 10 µM [6] [%]	inhibition of growth at 10 µM [7] [%]	inhibition of growth at 10 µM (U-251) [%]	inhibition of growth at 10 µM (Malme-3M) [%]	inhibition of growth at 10 µM (M14) [%]	inhibition of growth at 10 µM [8] [%]	inhibition of growth at 10 µM (A549) [%]	inhibition of growth at 10 µM (MDA-MB-231) [%]	inhibition of growth at 10 µM (NCI-H460) [%]	inhibition of growth at 10 µM (MCF7) [%]	inhibition of growth at 10 µM [9] [%]	inhibition of growth at 10 µM [10] [%]	inhibition of growth at 10 µM [11] [%]	also measured
COc1ccc(Cc2nnc(Nc3ccc(NC(=O)Nc4ccc(Cl)c(C(F)(F)F)c4)cc3)c3ccccc23)cc1	< 30	< 30	61	< 30	40	53	55	38	45	51	< 30	40	< 30	48	41	36	46	< 30	72	< 30	inhibition of growth at 10 µM (ACHN): 50%; inhibition of growth at 10 µM [12]: 60%; inhibition of growth at 10 µM (NCI-H226): < 30%; inhibition of growth at 10 µM [13]: 50%; inhibition of growth at 10 µM [14]: 30%; inhibition of growth at 10 µM [15]: 67%; inhibition of growth at 10 µM (SK-MEL-28): < 30%; inhibition of growth at 10 µM (NCI-H23): < 30%; inhibition of growth at 10 µM [16]: 30%; inhibition of growth at 10 µM (K562): 43%; inhibition of growth at 10 µM [17]: 32%; inhibition of growth at 10 µM (T47D): 47%; inhibition of growth at 10 µM (NCI-H322M): 30%; inhibition of growth at 10 µM (NCI-H522): 68%; inhibition of growth at 10 µM [18]: < 30%; inhibition of growth at 10 µM [19]: 66%; inhibition of growth at 10 µM [20]: < 30%
COc1ccc(Cc2nnc(Nc3ccc(NC(=O)Nc4ccc(Cl)cc4)cc3)c3ccccc23)cc1	37	< 30	34	< 30	41	< 30	42	< 30	39	48	< 30	30	< 30	33	30	110	33	< 30	79	< 30	inhibition of growth at 10 µM (ACHN): 46%; inhibition of growth at 10 µM [12]: < 30%; inhibition of growth at 10 µM (NCI-H226): < 30%; inhibition of growth at 10 µM [13]: 52%; inhibition of growth at 10 µM [14]: < 30%; inhibition of growth at 10 µM [15]: < 30%; inhibition of growth at 10 µM (SK-MEL-28): < 30%; inhibition of growth at 10 µM (NCI-H23): < 30%; inhibition of growth at 10 µM [16]: < 30%; inhibition of growth at 10 µM (K562): < 30%; inhibition of growth at 10 µM [17]: < 30%; inhibition of growth at 10 µM (T47D): 37%; inhibition of growth at 10 µM (NCI-H322M): < 30%; inhibition of growth at 10 µM (NCI-H522): 43%; inhibition of growth at 10 µM [18]: < 30%; inhibition of growth at 10 µM [19]: < 30%; inhibition of growth at 10 µM [20]: 41%
